Test results taken from ChEMBL document CHEMBL1138361, “4-acyl-1-(4-aminoalkoxyphenyl)-2-ketopiperazines as a novel class of non-brain-penetrant histamine H3 receptor antagonists” (J Med Chem, 2007).
One block for each compound: values may come before it.

How the values were obtained:
[1] = Partition coefficient, log D at pH 7.4; format: physicochemical; details: octanol/water
How it was run: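 Compound in phosphate buffer was shaken with buffer-saturated octanol (3 × 50 inversions). Phases were separated by centrifugation at 300g for 15 min. Both phases were quantified by HPLC, and log D was calculated from peak areas normalized to injection volume.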

[2] = Ratio of drug level in brain to blood in CD Sprague-Dawley rat at 1 mg/kg, iv after 5 mins; format: ADME, organism-based; parameters: dose 1 mg/kg, route intravenous; details: brain and blood
How it was run: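 Male CD Sprague-Dawley rats were dosed iv in DMSO-PEG 200-water (5:45:50). Blood and brain were collected 5 min postdose under terminal isoflurane anesthesia. Blood was protein-precipitated; brain was homogenized and extracted. Parent drug was quantified by LCMS/MS.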

[3] = Tmax in CD Sprague-Dawley rat at 1.0 mg/kg, iv; format: ADME, organism-based; parameters: dose 1 mg/kg, route intravenous; details: in vivo
How it was run: (§1)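 Single iv and oral doses given to male CD Sprague-Dawley rats (1 mg/kg iv, 3 mg/kg po) and male Beagle dogs (1 mg/kg iv, 2 mg/kg po). Vehicle was a DMSO-PEG 200-water (5:45:50) solution. Serial and terminal blood samples were taken at time points up to 7, 12 or 24 h postdose.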

[4] = Cmax in CD Sprague-Dawley rat at 1.0 mg/kg, iv; format: ADME, organism-based; parameters: dose 1 mg/kg, route intravenous; details: in vivo; how it was run: as §1
[5] = Volume of distribution in Beagle dog at 1.0 mg/kg, iv; format: ADME, organism-based, Canis lupus familiaris; parameters: dose 1 mg/kg, route intravenous; details: in vivo; how it was run: as §1
[6] = Oral bioavailability in CD Sprague-Dawley rat at 3.0 mg/kg, po; format: ADME, organism-based; details: in vivo; how it was run: as §1
[7] = Cmax in Beagle dog at 1.0 mg/kg, iv; format: ADME, organism-based, Canis lupus familiaris; parameters: dose 1 mg/kg, route intravenous; details: in vivo; how it was run: as §1
[8] = Tmax in CD Sprague-Dawley rat at 3.0 mg/kg, po; format: ADME, organism-based; parameters: dose 3 mg/kg, route oral; details: in vivo; how it was run: as §1
[9] = Oral bioavailability in Beagle dog at 2.0 mg/kg, po; format: ADME, organism-based, Canis lupus familiaris; details: in vivo; how it was run: as §1
[10] = Tmax in Beagle dog at 2.0 mg/kg, po; format: ADME, organism-based, Canis lupus familiaris; parameters: dose 2 mg/kg, route oral; details: in vivo; how it was run: as §1
[11] = Half life in CD Sprague-Dawley rat at 1.0 mg/kg, iv; format: ADME, organism-based; parameters: dose 1 mg/kg, route intravenous; details: in vivo; how it was run: as §1
[12] = Clearance in Beagle dog at 1.0 mg/kg, iv; format: ADME, organism-based, Canis lupus familiaris; parameters: dose 1 mg/kg, route intravenous; details: in vivo; how it was run: as §1
[13] = AUC in Beagle dog at 1.0 mg/kg, iv; format: ADME, organism-based, Canis lupus familiaris; parameters: dose 1 mg/kg, route intravenous; details: plasma; how it was run: as §1
[14] = AUC in Beagle dog at 2.0 mg/kg, po; format: ADME, organism-based, Canis lupus familiaris; parameters: dose 2 mg/kg, route oral; details: plasma; how it was run: as §1
[15] = Half life in Beagle dog at 1.0 mg/kg, iv; format: ADME, organism-based, Canis lupus familiaris; parameters: dose 1 mg/kg, route intravenous; details: in vivo; how it was run: as §1
[16] = Clearance in CD Sprague-Dawley rat at 1.0 mg/kg, iv; format: ADME, organism-based; parameters: dose 1 mg/kg, route intravenous; details: in vivo; how it was run: as §1
[17] = Volume of distribution in CD Sprague-Dawley rat at 1.0 mg/kg, iv; format: ADME, organism-based; parameters: dose 1 mg/kg, route intravenous; details: in vivo; how it was run: as §1
[18] = AUC in CD Sprague-Dawley rat at 3.0 mg/kg, po; format: ADME, organism-based; parameters: dose 3 mg/kg, route oral; details: plasma; how it was run: as §1
[19] = Cmax in Beagle dog at 2.0 mg/kg, po; format: ADME, organism-based, Canis lupus familiaris; parameters: dose 2 mg/kg, route oral; details: in vivo; how it was run: as §1
[20] = AUC in CD Sprague-Dawley rat at 1.0 mg/kg, iv; format: ADME, organism-based; parameters: dose 1 mg/kg, route intravenous; details: plasma; how it was run: as §1
[21] = Cmax in CD Sprague-Dawley rat at 3.0 mg/kg, po; format: ADME, organism-based; parameters: dose 3 mg/kg, route oral; details: in vivo; how it was run: as §1
[22] = Tmax in Beagle dog at 1.0 mg/kg, iv; format: ADME, organism-based, Canis lupus familiaris; parameters: dose 1 mg/kg, route intravenous; details: in vivo; how it was run: as §1

logD [1]: 0.99
Compound: O=C(c1cc(F)cc(F)c1)N1CCN(c2ccc(OC3CCN(C4CCC4)CC3)cc2)C(=O)C1

logD [1]: 0.24
Compound: O=C(c1cc(F)cc(F)c1)N1CCN(c2ccc(OCCCN3CCCCCC3)cc2)C(=O)C1

logD [1]: -0.6
Compound: C[C@H]1CCCN1CCCOc1ccc(N2CCN(C(=O)c3ccc(C#N)cc3)CC2=O)cc1

logD [1]: 0.1
Compound: O=C(c1ccc(F)cc1F)N1CCN(c2ccc(OCCCN3CCCCC3)cc2)C(=O)C1

logD [1]: 0.37
Compound: N#Cc1ccc(C(=O)N2CCN(c3ccc(OC4CCN(C5CCCC5)CC4)cc3)C(=O)C2)cc1

logD [1]: -1.6
Compound: O=C(c1ccncc1)N1CCN(c2ccc(OCCCN3CCCCC3)cc2)C(=O)C1

logD [1]: 1.03
Compound: O=C(c1cc(F)cc(F)c1)N1CCN(c2ccc(OC3CCN(C4CCCC4)CC3)cc2)C(=O)C1

logD [1]: 1.52
Compound: O=C(c1ccc(Cl)cc1)N1CCN(c2ccc(OC3CCN(C4CCCC4)CC3)cc2)C(=O)C1

logD [1]: -0.47
Compound: O=C(c1ccc(F)cc1)N1CCN(c2ccc(OCCCN3CCCCCC3)cc2)C(=O)C1

logD [1]: 0.09
Compound: C[C@H]1CCCN1CCCOc1ccc(N2CCN(C(=O)c3cc(F)cc(F)c3)CC2=O)cc1

logD [1]: 0.88
Compound: O=C(c1ccc(F)cc1)N1CCN(c2ccc(OC3CCN(C4CCCC4)CC3)cc2)C(=O)C1

logD [1]: 0.48
Compound: Cc1ccc(C(=O)N2CCN(c3ccc(OCCCN4CCCCC4)cc3)C(=O)C2)cc1

Kp at 5 min [2]: 0.4
logD [1]: 1.51
Compound: Cl.O=C(c1ccc(Cl)cc1)N1CCN(c2ccc(OC3CCN(C4CCC4)CC3)cc2)C(=O)C1

Compound: C[C@@H]1CCCN1CCCOc1ccc(N2CCN(C(=O)c3ccc(F)cc3F)CC2=O)cc1.O=CO
Tmax [3]: 4.8 min
Cmax [4]: 291 ng/mL
Vd [5]: 2.3 L/kg
Kp at 5 min [2]: 0.2
bioavailability [6]: 48%
Cmax [7]: 414 ng/mL
Tmax [8]: 4 h
bioavailability [9]: 100%
Tmax [10]: 4 h
half-life [11]: 1.1 h
clearance [12]: 6.5 mL/min/kg
AUC [13]: 2160 ng·h/mL
AUC [14]: 4800 ng·h/mL
half-life [15]: 4.3 h
clearance [16]: 31 mL/min/kg
Vd [17]: 2 L/kg
AUC [18]: 753 ng·h/mL
Cmax [19]: 734 ng/mL
AUC [20]: 682 ng·h/mL
Cmax [21]: 109 ng/mL
logD [1]: -0.08
Tmax [22]: 4.8 min

logD [1]: 1.3
Compound: Cc1ccc(C(=O)N2CCN(c3ccc(OC4CCN(C5CCC5)CC4)cc3)C(=O)C2)cc1

logD [1]: -0.38
Compound: N#Cc1ccc(C(=O)N2CCN(c3ccc(OCCCN4CCCCC4)cc3)C(=O)C2)cc1

logD [1]: -0.13
Compound: C[C@H]1CCCN1CCCOc1ccc(N2CCN(C(=O)c3ccc(F)cc3F)CC2=O)cc1

logD [1]: 0.2
Compound: O=C(c1cc(F)cc(F)c1)N1CCN(c2ccc(OCCCN3CCCCC3)cc2)C(=O)C1

logD [1]: 0.73
Compound: O=C(c1ccccc1)N1CCN(c2ccc(OC3CCN(C4CCC4)CC3)cc2)C(=O)C1

logD [1]: -0.41
Compound: CS(=O)(=O)c1cccc(C(=O)N2CCN(c3ccc(OC4CCN(C5CCCC5)CC4)cc3)C(=O)C2)c1

Tmax [3]: 4.8 min
Cmax [4]: 342 ng/mL
Tmax [8]: 7 h
half-life [11]: 1.3 h
clearance [16]: 31 mL/min/kg
Vd [17]: 2 L/kg
AUC [18]: 355 ng·h/mL
AUC [20]: 536 ng·h/mL
Cmax [21]: 40 ng/mL
logD [1]: 0.14
Compound: O=C(c1ccc(F)cc1)N1CCN(c2ccc(OCCCN3CCCC3)cc2)C(=O)C1.O=CO

logD [1]: -0.45
Compound: O=C(c1ccc(F)cc1F)N1CCN(c2ccc(OCCCN3CCCC3)cc2)C(=O)C1

logD [1]: 0.95
Compound: O=C(c1ccc(F)cc1F)N1CCN(c2ccc(OC3CCN(C4CCC4)CC3)cc2)C(=O)C1

logD [1]: -1.07
Compound: N#Cc1ccc(C(=O)N2CCN(c3ccc(OCCCN4CCCC4)cc3)C(=O)C2)cc1
